From ChEMBL document CHEMBL3259808, “Optimization of antitrypanosomatid agents: identification of nonmutagenic drug candidates with in vivo activity” (J Med Chem, 2014)
Several values for one entry are separate records, joined by “and”; a condition that tells them apart may be missing. Equal entries are not always repeated. Blank lines part the entries; values can stand above or below the molecule they belong to.

What was measured:
Salmonella typhimurium [1] = assay: Mutagenic activity in Salmonella typhimurium TA98 at 3 to 250 ug/plate by Ames test; format: toxicity, organism-based; conditions: salmonella enterica subsp. enterica serovar typhimurium
Procedure, shortened: (§1)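 Ames plate-incorporation assay with S. typhimurium TA98 in Vogel-Bonner E minimal glucose agar. Toxicity toward the bacteria was checked first. DMSO solutions were run in triplicate at five consecutive third-dilutions, starting at the highest non-toxic dose. Positive controls were 4-nitro-o-phenylenediamine (20.0 μg/plate) and 2-aminofluorene (10.0 μg/plate); DMSO was the negative control. Revertants were counted manually. A compound was called mutagenic when revertants were at least twice the negative control at two or more consecutive doses.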

[2] = Selectivity index, ratio of IC50 for human RBC to IC50 for Trypanosoma cruzi Sylvio X-10 amastigotes
Procedure, shortened: (§2)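 Hemolysis: washed human erythrocytes (2% w/v in PBS) incubated 24 h at 37 °C with compound at final 50, 100 and 200 μM. Ten replicates per concentration. Hemoglobin release read at 405 nm against water lysis as 100%; amphotericin B 1.5 μM was the positive control. SI = IC50 red cells / parasite IC50 (Sylvio X-10 amastigotes or Tulahuen 2 epimastigotes).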

Trypanosoma cruzi [3] = assay: Antitrypanosomal activity against Trypanosoma cruzi Sylvio X-10 amastigotes infected in African green monkey Vero cells assessed as eradication of amastigotes after 5 days by Giemsa staining-based assay; format: functional, organism-based; conditions: Sylvio X-10, Vero, 120 h
Procedure, shortened: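 VERO cells in RPMI 1640 with 10% hiFCS were allowed to adhere for 24 h at 37 °C in 5% CO₂, then infected with tissue-derived trypomastigotes at 10:1. Free parasites were washed off after 24 h, and cultures were treated at five compound doses (text gives 72 h / 5 days). Cultures were methanol-fixed and Giemsa-stained, and infected cells were counted among 300. Quadruplicates were run in three independent experiments. IC50/IC90 were obtained by sigmoidal regression.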

[4] = Selectivity index, ratio of IC50 for African green monkey Vero cells to IC50 for Trypanosoma cruzi Sylvio X-10 amastigotes; format: toxicity, cell-based; conditions: read-out: Ratio IC50
Procedure, shortened: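 VERO cytotoxicity: cells exposed 48 h at 37 °C, 5% CO2 to serial dilutions from a maximum of 2000 μM (DMSO stocks; DMSO <0.1% control); growth inhibition read by MTT at 570 nm. Amastigote IC50: Sylvio X-10-infected VERO cells, five doses, infected cells counted among 300 (Giemsa), quadruplicate, three experiments, sigmoidal fit. SI = IC50 VERO / IC50 amastigote.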

Trypanosoma cruzi [5] = assay: Antitrypanosomal activity against Trypanosoma cruzi Tulahuen 2 epimastigotes assessed as growth inhibition after 5 days; format: functional, organism-based; conditions: Trypanosoma cruzi, Tulahuen 2, 120 h
Procedure, shortened: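 Epimastigotes were grown axenically at 28 °C in BHI-tryptose with 5% FBS and seeded from a 5–7 day culture at 1 × 10⁶ cells/mL. Drug from a DMSO stock was added (final DMSO ≤0.4%; the control contained 0.4% DMSO). Duplicates were run. A600 was read at day 5, and % inhibition was calculated relative to day-0 and control readings. IC50 = concentration that halves the absorbance ratio.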

Salmonella typhimurium [6] = assay: Mutagenic activity in Salmonella typhimurium TA98 at 3 to 250 ug/plate by Ames test in presence of mouse liver S9 fraction; format: toxicity, organism-based; conditions: salmonella enterica subsp. enterica serovar typhimurium; procedure, shortened: as §1
[7] = Selectivity index, ratio of IC50 for human RBC to IC50 for Trypanosoma cruzi Tulahuen 2 epimastigotes; procedure, shortened: as §2
Salmonella typhimurium [8] = assay: Mutagenic activity in Salmonella typhimurium TA98 at 0.02 to 2 ug/plate by Ames test in presence of mouse liver S9 fraction; format: toxicity, organism-based; conditions: salmonella enterica subsp. enterica serovar typhimurium
Procedure, shortened: (§3)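 Plate-incorporation Ames test on minimal glucose agar with 500 μL Aroclor-treated mouse liver S9 added. DMSO solutions were tested at five consecutive 3-fold dilutions from the highest non-toxic dose, in triplicate, with a DMSO negative control. Revertants were counted manually; a compound was scored mutagenic when revertants were at least twice the negative control for two or more consecutive doses.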

Salmonella typhimurium [9] = assay: Mutagenic activity in Salmonella typhimurium TA98 at 0.02 to 2 ug/plate by Ames test; format: toxicity, organism-based; conditions: salmonella enterica subsp. enterica serovar typhimurium
Procedure, shortened: (§4)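 Direct plate incubation on minimal glucose agar (Vogel-Bonner E). Compound toxicity to the bacteria was checked first. DMSO solutions were tested at five consecutive 3-fold dilutions, starting from the highest non-toxic dose, in triplicate, without metabolic activation. DMSO served as negative control. Revertants were counted manually; mutagenic = revertants at least double the negative control at two or more consecutive doses.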

[10] = Selectivity index, ratio of IC50 for mouse J774.1 cells to IC50 for Trypanosoma cruzi Sylvio X-10 amastigotes; format: toxicity; conditions: read-out: Ratio IC50
Procedure, shortened: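 J774.1 macrophages grown in DMEM with 10% heat-inactivated FCS and allowed to attach 48 h, then exposed 48 h at 37 °C to 12.5–400.0 μM. Triplicates. MTT 0.1 mg/mL for 3 h, read at 560 nm; IC50 by linear regression against the solvent control. SI = IC50 J774.1 / parasite IC50 (Sylvio X-10 amastigotes or Tulahuen 2 epimastigotes, the latter measured by A600 growth inhibition at day 5).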

Trypanosoma cruzi [11] = assay: Antitrypanosomal activity against Trypanosoma cruzi Sylvio X-10 amastigotes infected in African green monkey Vero cells assessed as eradication of amastigotes after 72 hrs by Giemsa staining-based assay; conditions: vero
Salmonella typhimurium [12] = assay: Mutagenic activity in Salmonella typhimurium TA1535 at […] ug/plate by Ames test; format: toxicity, organism-based; conditions: salmonella enterica subsp. enterica serovar typhimurium; procedure, shortened: as §4
Salmonella typhimurium [13] = assay: Mutagenic activity in Salmonella typhimurium TA100 at 3.09 to 250 ug/plate by Ames test in presence of mouse liver S9 fraction; format: toxicity, organism-based; conditions: salmonella enterica subsp. enterica serovar typhimurium; procedure, shortened: as §3
Salmonella typhimurium [14] = assay: Mutagenic activity in Salmonella typhimurium TA102 at […] ug/plate by Ames test in presence of mouse liver S9 fraction; format: toxicity, organism-based; conditions: salmonella enterica subsp. enterica serovar typhimurium; procedure, shortened: as §3
Salmonella typhimurium [15] = assay: Mutagenic activity in Salmonella typhimurium TA98 at 6 to 500 ug/plate by Ames test in presence of mouse liver S9 fraction; format: toxicity, organism-based; conditions: salmonella enterica subsp. enterica serovar typhimurium; procedure, shortened: as §1
Salmonella typhimurium [16] = assay: Mutagenic activity in Salmonella typhimurium TA1537 at 0.03 to 0.2 ug/plate by Ames test in presence of mouse liver S9 fraction; format: toxicity, organism-based; conditions: salmonella enterica subsp. enterica serovar typhimurium, in the assay text read “0.003 to 0.2 ug/plate” for “0.03 to 0.2 ug/plate”; procedure, shortened: as §3
Trypanosoma cruzi [17] = assay: Antitrypanosomal activity against Trypanosoma cruzi Sylvio X-10 amastigotes infected in African green monkey Vero cells assessed as eradication of amastigotes after 72 hrs by Giemsa staining-based assay; conditions: Sylvio X-10, Vero
Salmonella typhimurium [18] = assay: Mutagenic activity in Salmonella typhimurium TA98 at 6 to 500 ug/plate by Ames test; format: toxicity, organism-based; conditions: salmonella enterica subsp. enterica serovar typhimurium; procedure, shortened: as §1
Salmonella typhimurium [19] = assay: Mutagenic activity in Salmonella typhimurium TA100 at 3.09 to 250 ug/plate by Ames test; format: toxicity, organism-based; conditions: salmonella enterica subsp. enterica serovar typhimurium; procedure, shortened: as §4
[20] = Stability of the compound in aqueous solution assessed as compound remaining at 1 mM at pH 7.4 after 1 hr by TLC analysis; format: physicochemical; conditions: aqueous solution, pH 7.4; read-out: Stability
Procedure, shortened: (§5)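 DMSO stocks diluted to final 1 mM in KCl·HCl pH 1.0, citrate pH 6.0, Tris·HCl pH 7.4 or borax·HCl pH 9.0 buffer. Incubated 1 h at 37 °C, then ethyl acetate extracts checked by TLC for decomposition products.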

Salmonella typhimurium [21] = assay: Mutagenic activity in Salmonella typhimurium TA102 at […] ug/plate by Ames test; format: toxicity, organism-based; conditions: salmonella enterica subsp. enterica serovar typhimurium; procedure, shortened: as §4
[22] = Stability of the compound in aqueous solution assessed as compound remaining at 1 mM at pH 6 after 1 hr by TLC analysis; format: physicochemical; conditions: aqueous solution, pH 6; read-out: Stability; procedure, shortened: as §5
[23] = Stability of the compound in aqueous solution assessed as compound remaining at 1 mM at pH 1 after 1 hr by TLC analysis; format: physicochemical; conditions: read-out: Stability; procedure, shortened: as §5
Salmonella typhimurium [24] = assay: Mutagenic activity in Salmonella typhimurium TA1537 at 0.03 to 0.2 ug/plate by Ames test; format: toxicity, organism-based; conditions: salmonella enterica subsp. enterica serovar typhimurium; procedure, shortened: as §4
Salmonella typhimurium [25] = assay: Mutagenic activity in Salmonella typhimurium TA1535 at […] ug/plate by Ames test in presence of mouse liver S9 fraction; format: toxicity, organism-based; conditions: salmonella enterica subsp. enterica serovar typhimurium; procedure, shortened: as §3
[26] = Stability of the compound in aqueous solution assessed as compound remaining at 1 mM at pH 9 after 1 hr by TLC analysis; format: physicochemical; conditions: aqueous solution, pH 9; read-out: Stability; procedure, shortened: as §5
Salmonella typhimurium [27] = assay: Mutagenic activity in Salmonella typhimurium TA98 at 0.04 to 4 ug/plate by Ames test; format: toxicity, organism-based; conditions: salmonella enterica subsp. enterica serovar typhimurium; procedure, shortened: as §1
Salmonella typhimurium [28] = assay: Mutagenic activity in Salmonella typhimurium TA98 at 0.04 to 4 ug/plate by Ames test in presence of mouse liver S9 fraction; format: toxicity, organism-based; conditions: salmonella enterica subsp. enterica serovar typhimurium; procedure, shortened: as §1

SMILES: C=CCNC(=S)N/N=C/C=C/c1ccc([N+](=O)[O-])s1
Activity (Salmonella typhimurium [1]): Toxic | Ratio IC50 [2]: 82 | IC50 (Trypanosoma cruzi [3]): 1290 nM | selectivity ratio [4]: 60 | IC50 (Trypanosoma cruzi [5]): 1200 nM | Activity (Salmonella typhimurium [6]): Toxic

SMILES: S=C(N/N=C/c1cccs1)Nc1ccccc1
IC50 (Trypanosoma cruzi [5]): 4700 nM | Ratio IC50 [7]: 21

SMILES: C=CCN1C(=O)CS\C1=N/N=C/C=C/c1ccc([N+](=O)[O-])s1
Ratio IC50 [2]: 28 | Activity (Salmonella typhimurium [8]): Non-toxic | IC50 (Trypanosoma cruzi [3]): 2800 nM | selectivity ratio [4]: 80 | IC50 (Trypanosoma cruzi [5]): 1300 nM | Activity (Salmonella typhimurium [9]): Toxic

SMILES: CC1CS(=O)(=O)CCN1/N=C/c1ccc([N+](=O)[O-])o1 (centres undefined) [NIFURTIMOX]
Ratio IC50 [2]: 150 | selectivity ratio [4]: 200 | IC50 (Trypanosoma cruzi [5]): 8000 nM | selectivity ratio [10]: 200 | IC50 (Trypanosoma cruzi [11]): 450 nM and 2400 nM

SMILES: C=CCNC(=S)N/N=C/C=C/C=C/c1cccs1
Activity (Salmonella typhimurium [15]): Non-toxic | IC50 (Trypanosoma cruzi [3]): > 25000 nM | IC50 (Trypanosoma cruzi [5]): 600 nM | IC90 (Trypanosoma cruzi [17]): > 25000 nM | Activity (Salmonella typhimurium [18]): Non-toxic

Now from value to molecule, other results behind:

IC50 (Trypanosoma cruzi [3]): 6300 nM | IC50 (Trypanosoma cruzi [5]): > 25000 nM | IC90 (Trypanosoma cruzi [17]): 51000 nM | remaining at 1 h, 1000 µM [20]: > 95% | remaining at 1 h, 1000 µM [22]: > 95% | remaining at 1 h, 1000 µM [23]: 90% | remaining at 1 h, 1000 µM [26]: > 95%
SMILES: C=CCn1c(C)cs/c1=N/N=C/C=C/c1ccco1
Activity (Salmonella typhimurium [12]): Non-toxic | Activity (Salmonella typhimurium [13]): Non-toxic | Activity (Salmonella typhimurium [14]): Non-toxic | Activity (Salmonella typhimurium [15]): Non-toxic | Activity (Salmonella typhimurium [16]): Non-toxic | Activity (Salmonella typhimurium [18]): Non-toxic | Activity (Salmonella typhimurium [19]): Non-toxic | Activity (Salmonella typhimurium [21]): Non-toxic | Activity (Salmonella typhimurium [24]): Non-toxic | Activity (Salmonella typhimurium [25]): Non-toxic

IC50 (Trypanosoma cruzi [5]): 9000 nM
SMILES: C=CCn1c(-c2ccc(N)cc2)cs\c1=N/N=C/C=C/c1ccco1
Activity (Salmonella typhimurium [27]): Non-toxic | Activity (Salmonella typhimurium [28]): Non-toxic
